Experiments:
Escherichia coli = assay: Antimicrobial activity against Escherichia coli at 250 ug/disc after 48 hrs by well diffusion method; assay type: functional; details: read-out: DIZ
In short: (§1)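 Well diffusion assay. Bacteria were grown on nutrient agar and fungi on Czapek's-Dox agar; spores were inoculated into sterilized medium, dispersed and poured into plates. Compounds were dissolved in DMF at 250 mg/mL and loaded into 1 cm wells. Plates stood 24 h refrigerated for diffusion, then were incubated at 35 °C for 48 h (bacteria) or 28 °C for 5-7 days (fungi). Inhibition zone diameter was read in mm. DMF-only wells served as negative control.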

Aspergillus niger = assay: Antimicrobial activity against Aspergillus niger at 250 ug/disc after 5 to 7 days by well diffusion method; assay type: functional; details: read-out: DIZ; in short: as §1
Aspergillus viridinutans = assay: Antimicrobial activity against Aspergillus viridinutans at 250 ug/disc after 5 to 7 days by well diffusion method; assay type: functional; details: read-out: DIZ; in short: as §1
Bacillus subtilis = assay: Antimicrobial activity against Bacillus subtilis at 250 ug/disc after 48 hrs by well diffusion method; assay type: functional; details: read-out: DIZ; in short: as §1
[1] = Selectivity index, ratio of CC50 for cytotoxicity to EC50 for Influenza A virus H1N1; assay type: toxicity; details: read-out: Ratio CC50/EC50
In short: (§2)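 CC50 is the concentration at which 50% of cells die, and EC50 is the concentration inhibiting 50% of viral infection. SI is calculated as the CC50/EC50 ratio.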

SARS-CoV [2] = assay: Antiviral activity against SARS coronavirus by visual/neutral red test; assay type: functional, organism-based; details: Severe acute respiratory syndrome-related coronavirus
Influenza A virus [3] = assay: Antiviral activity against Influenza A virus H3N2 by cytopathy assay; assay type: functional, organism-based
Human alphaherpesvirus 2 = assay: Antiviral activity against HSV2 assessed as inhibition of viral infection; assay type: functional, organism-based
Influenza A virus [4] = assay: Antiviral activity against Influenza A virus H1N1 by cytopathy assay; assay type: functional, organism-based
Hepatitis B virus = assay: Antiviral activity against Hepatitis B virus assessed as inhibition of viral infection by DNA virion assay; assay type: functional, organism-based
Influenza A virus [5] = assay: Antiviral activity against Influenza A virus H5N1 by cytopathy assay; assay type: functional, organism-based
Influenza B virus = assay: Antiviral activity against Influenza B virus by cytopathy assay; assay type: functional, organism-based
Human alphaherpesvirus 1 = assay: Antiviral activity against HSV1 assessed as inhibition of viral infection; assay type: functional, organism-based
[6] = Selectivity index, ratio of CC50 for cytotoxicity to EC50 for HSV2; assay type: toxicity; details: read-out: Ratio CC50/EC50; in short: as §2
Hepatitis C virus = assay: Antiviral activity against Hepatitis C virus assessed as inhibition of viral infection by RNA replicon assay; assay type: functional, organism-based, Hepacivirus hominis
West Nile virus = assay: Antiviral activity against West Nile virus by visual/neutral red test; assay type: functional, organism-based
[7] = Selectivity index, ratio of CC50 for cytotoxicity to EC50 for HSV1; assay type: toxicity; details: read-out: Ratio CC50/EC50; in short: as §2
[8] = Selectivity index, ratio of CC50 for cytotoxicity to EC50 for Influenza A virus H3N2; assay type: toxicity; details: read-out: Ratio CC50/EC50; in short: as §2
[9] = Selectivity index, ratio of CC50 for cytotoxicity to EC50 for Influenza B virus; assay type: toxicity; details: read-out: Ratio CC50/EC50; in short: as §2
[10] = Selectivity index, ratio of CC50 for cytotoxicity to EC50 for Influenza A virus H5N1; assay type: toxicity; details: read-out: Ratio CC50/EC50; in short: as §2
SARS-CoV [11] = assay: Antiviral activity against SARS coronavirus by visual method; assay type: functional, organism-based; details: Severe acute respiratory syndrome-related coronavirus
[12] = Selectivity index, ratio of CC50 for cytotoxicity to EC50 for SARS coronavirus; assay type: toxicity; details: read-out: Ratio CC50/EC50; in short: as §2

SMILES	zone of inhibition at 250 µg/disc (Escherichia coli) [mm]	zone of inhibition at 250 µg/disc (Aspergillus viridinutans) [mm]	zone of inhibition at 250 µg/disc (Bacillus subtilis) [mm]	EC50 (Influenza A virus [3]) [µM]	EC50 (Human alphaherpesvirus 2) [µM]	EC50 (Hepatitis B virus) [µM]	EC50 (Influenza A virus [5]) [µM]	EC50 (Influenza B virus) [µM]	EC50 (Human alphaherpesvirus 1) [µM]	selectivity ratio [6]	EC50 (Hepatitis C virus) [µM]	selectivity ratio [7]	other results
CC(C)c1ccc(-c2cc(-c3cccs3)n(COCCO)c(=O)c2C#N)cc1	0	6	23										zone of inhibition at 250 µg/disc (Aspergillus niger): 7 mm
N#Cc1c(-c2ccc(Cl)cc2)cc(-c2ccccn2)n(CCCO)c1=O	0	9	3										
C=CCOc1nc(-c2ccccn2)cc(-c2ccc(Cl)cc2)c1C#N	0	7	1										
N#Cc1c(-c2ccc(Cl)cc2)cc(-c2ccccn2)[nH]c1=O				> 2.6	> 300	> 100	> 100	> 36	> 300	1	> 100	1	selectivity ratio [1]: > 3.8; EC50 (SARS-CoV [2]): > 0.32 µM; EC50 (Influenza A virus [4]): 26 µM; EC50 (West Nile virus): > 2.2 µM
CC(C)c1ccc(-c2cc(-c3cccs3)[nH]c(=O)c2C#N)cc1				22	> 300	> 100	32	46	> 300	1	> 100	1	selectivity ratio [8]: > 4.5; EC50 (SARS-CoV [2]): > 26 µM; selectivity ratio [9]: > 2.2; selectivity ratio [10]: > 3.1; EC50 (West Nile virus): > 2.2 µM
CC(=O)OC[C@H]1O[C@@H](n2c(-c3ccccn3)cc(-c3ccc(Cl)cc3)c(C#N)c2=O)[C@H](OC(C)=O)[C@@H](OC(C)=O)[C@@H]1OC(C)=O				24	> 300	> 100	3.2	> 3.2	> 300	1	> 100	1	selectivity ratio [8]: > 4.2; EC50 (SARS-CoV [11]): 8.3 µM; selectivity ratio [12]: 4.3; selectivity ratio [10]: 1.3; EC50 (West Nile virus): > 5.1 µM
CC(=O)OC[C@H]1O[C@@H](n2c(-c3cccs3)cc(-c3cccs3)c(C#N)c2=O)[C@H](OC(C)=O)[C@@H](OC(C)=O)[C@H]1OC(C)=O				> 32	> 60	> 100	> 19	> 12	> 60	< 2.4	> 100	< 2.4	EC50 (SARS-CoV [2]): 10 µM; EC50 (Influenza A virus [4]): > 28 µM; selectivity ratio [12]: 1.9; EC50 (West Nile virus): > 3.6 µM
C[C@@]1(O)[C@H](O)[C@@H](CO)O[C@H]1n1ccc(N)nc1=O											1.6		
Nc1nc2c(ncn2COCCO)c(=O)[nH]1 [ACYCLOVIR]					9.6				3.3	> 10.4		> 30.3	
CC1(C)S[C@@H]2[C@H](NC(=O)[C@H](N)c3ccccc3)C(=O)N2[C@H]1C(=O)O [AMPICILLIN]	18		20										
CN(C)C=O [DIMETHYLFORMAMIDE]	0	0	0										zone of inhibition at 250 µg/disc (Aspergillus niger): 0 mm
CC1(C)O[C@@H]2C[C@H]3[C@@H]4C[C@H](F)C5=CC(=O)C=C[C@]5(C)[C@@]4(F)[C@@H](O)C[C@]3(C)[C@]2(C(=O)CO)O1 [FLUOCINOLONE ACETONIDE]		31											zone of inhibition at 250 µg/disc (Aspergillus niger): 22 mm
Nc1ccn([C@@H]2CS[C@H](CO)O2)c(=O)n1 [LAMIVUDINE]						0.035							
NC(=O)c1ncn([C@@H]2O[C@H](CO)[C@@H](O)[C@H]2O)n1 [RIBAVIRIN]				2			4.2	2.4					selectivity ratio [8]: > 160; selectivity ratio [1]: > 32; selectivity ratio [9]: > 130; EC50 (Influenza A virus [4]): 10 µM; selectivity ratio [10]: > 76

Source: ChEMBL document CHEMBL3120115, “Synthesis and biological evaluation of 2-oxonicotinonitriles and 2-oxonicotinonitrile based nucleoside analogues” (Eur J Med Chem, 2014)
